In ChEMBL document CHEMBL1781887, “Sulfoximine-substituted trifluoromethylpyrimidine analogs as inhibitors of proline-rich tyrosine kinase 2 (PYK2) show reduced hERG activity” (Bioorg Med Chem Lett, 2009):
One block for each compound: values may come before it.

Tests used:
[1] = (§1) Apparent permeability from apical to basolateral side of MDCK cells; type: ADME, cell-based, Canis lupus familiaris; conditions: dog
Outline: (§2)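 Madin–Darby canine kidney cell monolayers. Permeability measured in the apical-to-basolateral direction and reported as Papp.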

[2] = target: hERG (KCNH2) (Homo sapiens, UniProt Q12809); experiment: Inhibition of [3H]dofetilide binding to human ERG expressed in HEK293 cells at 10 uM; type: cell-based; conditions: HEK293 cells that express human ERG, probe [3H]dofetilide
Sequence of hERG (KCNH2) (Q12809 whole entry): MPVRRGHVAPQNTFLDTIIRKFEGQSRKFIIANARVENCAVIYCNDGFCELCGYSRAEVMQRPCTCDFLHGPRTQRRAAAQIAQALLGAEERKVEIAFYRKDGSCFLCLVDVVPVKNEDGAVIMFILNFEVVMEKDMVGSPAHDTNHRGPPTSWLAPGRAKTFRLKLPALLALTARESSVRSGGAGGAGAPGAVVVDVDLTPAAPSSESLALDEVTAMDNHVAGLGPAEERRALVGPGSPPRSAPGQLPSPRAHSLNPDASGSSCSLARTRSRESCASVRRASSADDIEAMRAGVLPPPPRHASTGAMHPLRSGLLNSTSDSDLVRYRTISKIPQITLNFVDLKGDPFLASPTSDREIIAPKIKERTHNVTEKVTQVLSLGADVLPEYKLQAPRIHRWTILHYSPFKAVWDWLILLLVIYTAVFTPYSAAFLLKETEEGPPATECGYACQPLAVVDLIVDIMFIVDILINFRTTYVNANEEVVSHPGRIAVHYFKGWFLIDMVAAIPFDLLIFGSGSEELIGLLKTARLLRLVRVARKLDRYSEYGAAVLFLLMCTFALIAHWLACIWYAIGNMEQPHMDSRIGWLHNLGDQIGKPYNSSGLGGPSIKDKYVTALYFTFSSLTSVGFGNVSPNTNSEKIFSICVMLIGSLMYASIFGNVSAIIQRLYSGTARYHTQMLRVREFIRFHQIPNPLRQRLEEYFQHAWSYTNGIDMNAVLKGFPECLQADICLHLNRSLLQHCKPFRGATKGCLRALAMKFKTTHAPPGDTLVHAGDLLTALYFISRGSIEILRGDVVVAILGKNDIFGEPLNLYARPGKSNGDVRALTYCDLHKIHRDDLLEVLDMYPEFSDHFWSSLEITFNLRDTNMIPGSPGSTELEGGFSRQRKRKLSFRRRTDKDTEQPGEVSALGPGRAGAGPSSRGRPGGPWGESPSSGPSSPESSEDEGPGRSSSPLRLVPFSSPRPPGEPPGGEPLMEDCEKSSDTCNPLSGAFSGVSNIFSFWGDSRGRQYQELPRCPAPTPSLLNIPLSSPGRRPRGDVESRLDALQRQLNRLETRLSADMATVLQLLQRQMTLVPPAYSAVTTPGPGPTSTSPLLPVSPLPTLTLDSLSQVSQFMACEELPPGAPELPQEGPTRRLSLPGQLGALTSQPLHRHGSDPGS

[3] = tested on: MDCK; experiment: as §1; type: ADME, cell-based, Canis lupus familiaris; conditions: dog; outline: as §2
[4] = Clearance in Sprague-Dawley rat at 1 mg/kg, iv; type: ADME, organism-based; set-up: dose 1 mg/kg, route intravenous; conditions: in vivo
Outline: (§3)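 Sprague–Dawley rats given 1.0 mg/kg iv. CL and Vdss obtained by non-compartmental fit of the plasma concentration–time profiles. Values are means of two experiments.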

[5] = Fraction unbound in rat plasma at 1 ug/mL; type: ADME, cell-free
Outline: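 Rat plasma protein binding measured in vivo at a drug concentration of 1 μg/mL. Result expressed as fraction unbound (fu).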

[6] = Lipophilicity, log D of the compound at pH 7.4; type: physicochemical; conditions: buffer
[7] = Mean residence time in Sprague-Dawley rat; type: ADME, organism-based; conditions: in vivo
[8] = Volume of distribution at steady state in Sprague-Dawley rat at 1 mg/kg, iv; type: ADME, organism-based; set-up: dose 1 mg/kg, route intravenous; conditions: in vivo, read-out: Vdss; outline: as §3
[9] = Cmax in Sprague-Dawley rat at 10 mg/kg, po; type: ADME, organism-based; set-up: dose 10 mg/kg, route oral; conditions: in vivo
Outline: (§4)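 Sprague–Dawley rats given a single 10 mg/kg oral dose. Cmax and AUCinf taken from the plasma concentration–time profile. Cave calculated as AUCinf divided by the dosing interval in h. Free concentration refers to the unbound fraction in plasma. Values are means of two experiments.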

[10] = AUC (infinity) in Sprague-Dawley rat at 10 mg/kg, po; type: ADME, organism-based; set-up: time infinity, dose 10 mg/kg, route oral; conditions: plasma; outline: as §4
[11] = Oral bioavailability in Sprague-Dawley rat at 10 mg/kg, po; type: ADME, organism-based; conditions: in vivo
[12] = tested on: Rattus norvegicus; experiment: Average free plasma concentration in Sprague-Dawley rat at 10 mg/kg, po; type: ADME, organism-based; set-up: dose 10 mg/kg, route oral; conditions: in vivo; outline: as §4
[13] = target: T1, Protein-tyrosine kinase 2-beta (Homo sapiens, UniProt Q14289); experiment: Inhibition of PYK2 assessed as reduction in peptide substrate phosphorylation by fluorimetric method
T1 sequence (Q14289 whole entry): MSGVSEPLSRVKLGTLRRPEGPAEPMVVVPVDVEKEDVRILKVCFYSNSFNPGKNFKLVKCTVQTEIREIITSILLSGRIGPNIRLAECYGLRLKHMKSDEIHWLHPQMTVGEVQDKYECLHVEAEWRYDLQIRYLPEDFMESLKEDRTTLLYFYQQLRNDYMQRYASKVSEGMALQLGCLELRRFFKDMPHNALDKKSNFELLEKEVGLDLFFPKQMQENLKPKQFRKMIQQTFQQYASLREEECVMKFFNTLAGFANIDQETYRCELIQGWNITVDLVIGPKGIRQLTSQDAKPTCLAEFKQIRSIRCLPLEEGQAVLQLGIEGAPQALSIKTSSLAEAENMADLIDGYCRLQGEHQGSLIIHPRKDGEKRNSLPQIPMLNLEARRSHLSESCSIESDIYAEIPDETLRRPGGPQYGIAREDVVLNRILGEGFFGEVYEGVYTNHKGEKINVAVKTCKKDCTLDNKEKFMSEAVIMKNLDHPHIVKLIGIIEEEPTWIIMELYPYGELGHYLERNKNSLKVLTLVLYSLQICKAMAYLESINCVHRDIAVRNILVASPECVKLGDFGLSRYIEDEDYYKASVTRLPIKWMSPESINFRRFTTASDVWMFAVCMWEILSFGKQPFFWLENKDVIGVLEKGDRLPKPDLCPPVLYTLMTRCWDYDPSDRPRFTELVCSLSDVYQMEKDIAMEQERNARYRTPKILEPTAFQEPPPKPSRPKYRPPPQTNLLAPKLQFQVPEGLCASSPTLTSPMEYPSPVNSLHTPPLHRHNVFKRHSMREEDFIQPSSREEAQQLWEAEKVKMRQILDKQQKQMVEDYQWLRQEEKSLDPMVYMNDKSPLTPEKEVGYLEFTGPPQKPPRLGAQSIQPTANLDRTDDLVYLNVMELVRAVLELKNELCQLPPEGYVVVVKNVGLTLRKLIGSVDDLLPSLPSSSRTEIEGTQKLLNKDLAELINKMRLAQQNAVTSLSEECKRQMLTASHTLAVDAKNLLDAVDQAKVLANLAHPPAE

[14] = target: T1, Protein-tyrosine kinase 2-beta; experiment: Inhibition of PYK2 by PYK2-LI-COR cellular assay
[15] = Hepatic extraction ratio in human liver microsomes; type: ADME, Microsome; conditions: read-out: ERH

- Papp A→B [1]: 4.7 ×10⁻⁶ cm/s
Structure (SMILES): CCN=[S+](C)([O-])c1ccc(Nc2ncc(C(F)(F)F)c(N[C@@H]3CCC[C@H]3N(C)C)n2)cc1 (mixture of isomers)
- inhibition at 10 µM [2]: 5.9%

- Papp [3]: 5.1 ×10⁻⁶ cm/s
- clearance [4]: 74 mL/min/kg
- fraction unbound at 1 ug/mL [5]: 0.36
- logD [6]: 1.7
- MRT [7]: 2.3 h
- Vd [8]: 13 L/kg
- Cmax [9]: 720 nM
- AUC(0-inf) [10]: 5 µM·h
- bioavailability [11]: 100%
- Cp(f) [12]: 76 nM
Structure (SMILES): CN=[S+](C)([O-])c1ccc(Nc2ncc(C(F)(F)F)c(N[C@@H]3CCC[C@H]3N(C)C)n2)cc1 (stereo in doubt; (S)-14a)

- Papp A→B [1]: 9.2 ×10⁻⁶ cm/s
Structure (SMILES): CN(c1ccccc1CNc1nc(Nc2ccc3c(c2)CC(=O)N3)ncc1C(F)(F)F)S(C)(=O)=O
- inhibition at 10 µM [2]: 41%

- IC50 [13]: 65 nM
- IC50 [14]: 320 nM
- hepatic extraction ratio [15]: < 0.29
- Papp A→B [1]: 1 ×10⁻⁶ cm/s
Structure (SMILES): CN(C)[C@@H]1CCC[C@H]1Nc1nc(Nc2ccc([S+](C)(=N)[O-])cc2)ncc1C(F)(F)F (mixture of isomers)
- inhibition at 10 µM [2]: 12%

- Papp A→B [1]: 9.5 ×10⁻⁶ cm/s
- clearance [4]: 42 mL/min/kg
- fraction unbound at 1 ug/mL [5]: 0.3
- logD [6]: 1.5
- MRT [7]: 3.7 h
- Vd [8]: 13 L/kg
Structure (SMILES): CN(C)[C@@H]1CCC[C@H]1Nc1nc(Nc2ccc(S(C)(=O)=O)cc2)ncc1C(F)(F)F

- Papp A→B [1]: 4.4 ×10⁻⁶ cm/s
Structure (SMILES): CN=[S+](C)([O-])c1ccc(Nc2ncc(C(F)(F)F)c(N[C@@H]3CCC[C@H]3N(C)C)n2)cc1 (mixture of isomers)

- Papp [3]: 9.3 ×10⁻⁶ cm/s
Structure (SMILES): CCN=[S+](C)([O-])c1ccc(Nc2ncc(C(F)(F)F)c(N[C@@H]3CCC[C@H]3N(C)C)n2)cc1 (stereo in doubt; (R)-14b)

- Papp A→B [1]: 5.3 ×10⁻⁶ cm/s
Structure (SMILES): CNS(=O)(=O)c1ccc(Nc2ncc(C(F)(F)F)c(N[C@@H]3CCC[C@H]3N(C)C)n2)cc1
- inhibition at 10 µM [2]: 50%

- Papp A→B [1]: 4.8 ×10⁻⁶ cm/s
Structure (SMILES): CN(C)[C@@H]1CCC[C@H]1Nc1nc(Nc2ccc(S(=O)(=O)NC3CC3)cc2)ncc1C(F)(F)F
- inhibition at 10 µM [2]: 76%

- IC50 [13]: 22 nM
- IC50 [14]: 34 nM
- hepatic extraction ratio [15]: 0.78
- Papp A→B [1]: 6.6 ×10⁻⁶ cm/s
Structure (SMILES): CC(C)N=[S+](C)([O-])c1ccc(Nc2ncc(C(F)(F)F)c(N[C@@H]3CCC[C@H]3N(C)C)n2)cc1 (mixture of isomers)
- inhibition at 10 µM [2]: 8.4%

- IC50 [13]: 21 nM
- IC50 [14]: 24 nM
- hepatic extraction ratio [15]: 0.58
- Papp A→B [1]: 7.8 ×10⁻⁶ cm/s
Structure (SMILES): CC[S+]([O-])(=NC)c1ccc(Nc2ncc(C(F)(F)F)c(N[C@@H]3CCC[C@H]3N(C)C)n2)cc1 (stereo partly drawn)
- inhibition at 10 µM [2]: 2%

- Papp [3]: 8.3 ×10⁻⁶ cm/s
Structure (SMILES): CCN=[S+](C)([O-])c1ccc(Nc2ncc(C(F)(F)F)c(N[C@@H]3CCC[C@H]3N(C)C)n2)cc1 (stereo in doubt; (S)-14b)

- Papp [3]: 5.7 ×10⁻⁶ cm/s
Structure (SMILES): CN=[S+](C)([O-])c1ccc(Nc2ncc(C(F)(F)F)c(N[C@@H]3CCC[C@H]3N(C)C)n2)cc1 (stereo in doubt; (R)-14a)
